DNMT1 block: blocks human DNA methyltransferase DNMT1. inhibition (reported as % activation of signal), % at 10 µM. P26358. AID 588458. actives 0.83% (n = 360,000). DNMT1 molecular beacon, Hinp1I cleavage, fluorescence; in the data active = inhibition above about 50%
Target sequence (P26358 504-1616 limits assumed): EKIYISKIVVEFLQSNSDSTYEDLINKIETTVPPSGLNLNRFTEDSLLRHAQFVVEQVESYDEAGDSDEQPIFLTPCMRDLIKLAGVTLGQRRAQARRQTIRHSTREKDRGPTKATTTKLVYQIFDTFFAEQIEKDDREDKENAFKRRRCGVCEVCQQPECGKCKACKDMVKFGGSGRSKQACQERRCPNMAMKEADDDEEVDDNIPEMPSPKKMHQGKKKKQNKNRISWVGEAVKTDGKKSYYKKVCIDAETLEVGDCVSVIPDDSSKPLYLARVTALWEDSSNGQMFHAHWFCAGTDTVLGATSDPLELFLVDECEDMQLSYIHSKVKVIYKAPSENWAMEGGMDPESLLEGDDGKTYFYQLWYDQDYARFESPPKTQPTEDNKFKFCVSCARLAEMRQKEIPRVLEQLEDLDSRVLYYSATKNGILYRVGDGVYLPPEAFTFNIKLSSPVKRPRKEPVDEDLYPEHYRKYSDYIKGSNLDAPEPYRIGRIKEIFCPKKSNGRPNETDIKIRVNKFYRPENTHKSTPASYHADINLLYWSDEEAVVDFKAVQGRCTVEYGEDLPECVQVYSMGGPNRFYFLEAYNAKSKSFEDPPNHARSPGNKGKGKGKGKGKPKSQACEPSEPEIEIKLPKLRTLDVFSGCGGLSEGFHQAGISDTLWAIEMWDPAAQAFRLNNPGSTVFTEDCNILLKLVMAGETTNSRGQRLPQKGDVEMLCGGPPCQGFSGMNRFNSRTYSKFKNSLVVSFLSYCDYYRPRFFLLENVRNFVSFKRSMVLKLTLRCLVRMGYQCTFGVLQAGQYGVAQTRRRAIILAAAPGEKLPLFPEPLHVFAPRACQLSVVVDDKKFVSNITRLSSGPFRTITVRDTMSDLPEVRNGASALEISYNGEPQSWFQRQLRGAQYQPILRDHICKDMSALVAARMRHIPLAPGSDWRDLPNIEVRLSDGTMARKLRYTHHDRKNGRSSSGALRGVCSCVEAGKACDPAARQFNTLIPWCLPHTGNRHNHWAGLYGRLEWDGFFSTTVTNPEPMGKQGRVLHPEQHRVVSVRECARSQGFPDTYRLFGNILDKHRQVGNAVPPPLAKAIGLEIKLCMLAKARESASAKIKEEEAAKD
STEP inh: STEP (human) phosphatase inhibition. recombinant STEP, OMFP fluorogenic substrate, fluorescence. P54829. actives 0.25% (n = 360,000). inhibition, % at 20 µM;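 active = inhibition at 20 µM, scaled per plate between control wells, above about 37%, limit read from the data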;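 note: 0% = DMSO with enzyme and substrate and 100% = substrate only without enzyme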
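Measure: Control-normalized % inhibition with plate pattern correction | Test system: STEP phosphatase, cell-free reaction | Medium: pH 6.0 Bis-Tris with DTT and Tween 20 | Technique: Fluorescence, 480/540 nm | Times: Reaction 20 min, ambient temperature | Doses: Single compound dose of 20 µM, 1% DMSO final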
LMPTP block: LMPTP (human) inhibition | P24666 | recombinant LMPTP-A, OMFP fluorogenic substrate, fluorescence intensity | inhibition, % at 20 µM | actives 0.22% (n = 360,000) | AID 651560;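 active = compounds that cut the enzyme signal by at least half of the control window in the single-dose screen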;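 note: plate controls were DMSO wells with enzyme plus substrate for no effect and substrate without enzyme for full effect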
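Test system: LMPTP-A, protein tyrosine phosphatase of low molecular weight; Input: 0.625 nM enzyme; Incubation: 50 min dark incubation at room temperature; Signal: endpoint fluorescence intensity from OMFP dephosphorylation; Read-out basis: % inhibition versus control wells.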
Scp1 inh: blocks human Scp-1 phosphatase activity | actives 0.88% (n = 340,000) | Recombinant Scp1, phosphopeptide, malachite green phosphate absorbance | inhibition, % at 20 µM | Q9GZU7;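 active = inhibition above about 50% at 20 µM, limit read from the data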;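 note: plate controls were DMSO wells with enzyme for no effect and wells lacking enzyme for full effect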
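System: truncated SCP-1 phosphatase (76-261aa); medium: Tris acetate buffer pH 5.5 with MgCl2 and Tween-20; incubation: 45 min room-temperature reaction, 5 min colour, 30 min stabiliser; compound: single 20 µM dose, 1% DMSO; reagent: Phosphorylated 17-residue peptide substrate; read-out: % inhibition at 20 µM; technique: colorimetric free-phosphate detection, absorbance 630 nm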
F508del corr: CFTR F508del correction in bronchial cells. activity (quench increase), % at 7.58 µM. CFBE cells, YFP halide quenching; stimulated with forskolin plus potentiator P3; % fluorescence drop versus neutral controls. actives 0.36% (n = 350,000). AID 720511;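 active = mean added fluorescence quench of at least 8% versus neutral control, with both replicates also reaching 8%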;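 note: cells transiently co-express mutant CFTR-F508del with the halide-sensitive YFP; corrector assay measuring rescue of mutant channel to the surface after 24 h compound exposure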
SUMO1 PPI mod: SUMO1-SIM interaction modulation | actives 0.33% (n = 360,000) | inhibition, % at 20 µM | SUMO1 binding to a labelled peptide, TR-FRET, 1 h; in the data active = inhibition above about 37%
* marks the source's active call; other numbers are inactive results. A selection: hits, their analogues and other compounds. The true share with any hit is near 1.6%.

Screening Clc1ccc(CSc2nncn2-c2ccccn2)cc1 returned DNMT1 block 3.5, STEP inh -3.3, LMPTP block -0.9, Scp1 inh -5.2 and SUMO1 PPI mod 14.0.
NC(N)=NN=C(c1ccc(F)cc1)c1ccc(C(F)(F)F)cc1 was read as DNMT1 block 6.0, STEP inh 4.5, LMPTP block -1.1, Scp1 inh 4.7, F508del corr 12.5* and SUMO1 PPI mod -15.2.
Cc1ccc(Nc2cc(C)c3c(O)cccc3n2)cc1C was read as DNMT1 block -15.9, STEP inh 5.2, LMPTP block 67.4*, Scp1 inh 2.5, F508del corr 3.1 and SUMO1 PPI mod 8.5.
Screening CCN(CC)CCCNc1nc2ccccc2c2[nH]c3ccc(OC)cc3c12 returned DNMT1 block -81.4, STEP inh 5.6, LMPTP block 23.0, Scp1 inh -0.3, F508del corr 16.8* and SUMO1 PPI mod -76.8.
`O=C(Nc1ccc(N2CCCC2)cc1)c1cc(Cl)ccc1Cl` gave DNMT1 block 52.9*, STEP inh 1.1, LMPTP block 35.2, Scp1 inh -3.7, F508del corr -4.0 and SUMO1 PPI mod 90.4*.
Cc1cnc(NC(=O)CCc2ccccc2)s1 was read as DNMT1 block -0.3, STEP inh 0.9, LMPTP block -0.6, Scp1 inh -3.5, F508del corr 8.9* and SUMO1 PPI mod 3.9.
Screening COC(=O)c1cc(Nc2cc(C)c3c(O)cccc3n2)cc(C(=O)OC)c1 returned DNMT1 block -14.4, STEP inh 2.2, LMPTP block 42.7, Scp1 inh 0.2, F508del corr -7.3 and SUMO1 PPI mod 8.7.
For N#Cc1c(NC(=O)CSc2nnc(-c3ccccc3)o2)sc2c1CCCC2 the results were DNMT1 block 2.7, STEP inh -0.8, LMPTP block 76.8*, Scp1 inh 2.9, F508del corr 0.3 and SUMO1 PPI mod -0.3.
Cc1ccccc1NC(=O)CCN1CCN(Cc2ccccc2)CC1 was read as DNMT1 block -2.2, STEP inh -3.7, LMPTP block -2.2, Scp1 inh -2.2 and SUMO1 PPI mod -0.7.
`CCCN1C[C@@H](C)[C@@H](OC)CN(C)C(=O)c2cc(NC(=O)C3CCOCC3)ccc2OC[C@H]1C` gave F508del corr -1.3.
COc1ccc(S(=O)(=O)N(C)C[C@H]2Oc3ccc(NC(=O)c4ccncc4)cc3CC(=O)N([C@H](C)CO)C[C@H]2C)cc1 was read as F508del corr -1.8.
Screening COc1ccc(C(=O)Nc2nc3cc4c(cc3s2)OCO4)c(OC)c1 returned DNMT1 block -19.1, STEP inh -0.9, LMPTP block 0.7, Scp1 inh -17.3, F508del corr -2.6 and SUMO1 PPI mod 59.6*.
For CCc1nnc(NC(=O)Cn2c(=O)oc3ccccc32)s1 the results were DNMT1 block -0.9, STEP inh -1.8, LMPTP block -2.0, Scp1 inh -9.6 and SUMO1 PPI mod -4.1.
For CCCCCCCC[n+]1cccc2c3ccccc3ccc21 the results were DNMT1 block 5.9, STEP inh 3.8, LMPTP block 3.5, Scp1 inh 25.8, F508del corr 0.6 and SUMO1 PPI mod -28.0.
Screening CCCCC(=O)N/N=C/c1ccc(-c2ccc([N+](=O)[O-])cc2)o1 returned DNMT1 block 1.7, STEP inh 4.0, LMPTP block 0.5, Scp1 inh -5.2, F508del corr -0.5 and SUMO1 PPI mod -28.9.
O=C(C[C@H]1C[C@@H]2c3cc(NC(=O)CC4CC4)ccc3O[C@@H]2[C@H](CO)O1)NCc1ccccc1 was read as F508del corr -1.3.
Screening Cc1ccccc1OCc1nc2ccccc2c(=O)n1/N=C/c1cn[nH]c1-c1ccccc1 returned DNMT1 block -4.6, STEP inh -3.2, LMPTP block 1.9, Scp1 inh -4.4 and SUMO1 PPI mod 0.4.
Oc1cccc(/C=N/Nc2nn3cnnc3c3ccccc23)c1 was read as DNMT1 block -0.1, STEP inh -3.2, LMPTP block 7.1, Scp1 inh -0.8, F508del corr -1.1 and SUMO1 PPI mod 84.0*.
For CC1=C(SCc2ccccc2)C(=O)c2ccccc2C1=O the results were DNMT1 block 76.0*, STEP inh 7.4, LMPTP block 6.3, Scp1 inh -10.5, F508del corr -1.8 and SUMO1 PPI mod 21.1.
`C[C@]12C=CC(=O)C=C1CC[C@@H]1C2[C@@H](O)C[C@@]2(C)C1CC[C@]2(O)C(=O)COC(=O)CCC(=O)O` (stereo partly specified) gave DNMT1 block 0.1, STEP inh -1.9, LMPTP block -2.8, Scp1 inh -9.0, F508del corr 8.2* and SUMO1 PPI mod -1.8.
`O=C(O)c1cccc(-c2ccc(/C=N/Nc3ccc([N+](=O)[O-])cc3)o2)c1` gave DNMT1 block -8.2, STEP inh -7.7, LMPTP block 11.5, Scp1 inh 2.5, F508del corr -4.1 and SUMO1 PPI mod -23.0.
Screening COc1ccc(/C=C/C(=O)NC(=S)NNC(=O)c2cnccn2)cc1 returned DNMT1 block 0.8, STEP inh 2.3, LMPTP block -1.1, Scp1 inh -11.2, F508del corr 2.0 and SUMO1 PPI mod -14.4.
For CC(=NNC(=S)N1CCCCC1)c1cccc(C)n1 the results were DNMT1 block -2.6, STEP inh 23.7, LMPTP block -1.0, Scp1 inh -7.6, F508del corr 11.9* and SUMO1 PPI mod -3.9.
Screening Cc1ccc(N=Nc2c(N)[nH]n3c(=O)cc(-c4ccccc4)nc23)cc1 returned DNMT1 block -24.7, STEP inh 21.2, LMPTP block 70.1*, Scp1 inh 36.1 and SUMO1 PPI mod -8.6.
`COc1ccc2nc3cc(Cl)ccc3c(Nc3ccc(O)c(CN4CCN(C)CC4)c3)c2c1` gave DNMT1 block 68.3*, STEP inh 6.2, LMPTP block 21.9, Scp1 inh -10.4, F508del corr 0.6 and SUMO1 PPI mod -65.4.
`Cc1ccc(S(=O)(=O)N2[C@@H]3CNC[C@H]2C3c2ccc(-c3cccc(C)c3)cc2)cc1` (stereo partly specified) gave F508del corr -1.6.
`Cc1ccc(C(=O)CCC(=O)OCC(=O)Nc2ccc3[nH]c(=O)[nH]c3c2)cc1` gave DNMT1 block 4.2, STEP inh 0.3, LMPTP block -0.4, Scp1 inh 1.6, F508del corr -0.8 and SUMO1 PPI mod 25.2.
Screening Cc1ccc(C(=O)NNC(=O)c2ccc(S(=O)(=O)N3CCCCC3)cc2)cc1 returned DNMT1 block -4.4, STEP inh -2.1, LMPTP block 1.2, Scp1 inh 44.5, F508del corr 9.8* and SUMO1 PPI mod 1.5.
